Experimental data taken from ChEMBL document CHEMBL3853327 (J Med Chem, 2016).

Assays:
[1] = Selectivity index, ratio of CC50 for human mock-infected MT4 cells to EC50 for HIV1 3B harboring reverse transcriptase E138K mutant infected in human MT4 cells; assay type: toxicity, cell-based; conditions: MT4 cells (mock-infected for CC50, HIV-1 infected for EC50)
How it was run: (§1)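 Selectivity index is CC50/EC50. CC50 is the concentration that reduces OD540 of mock-infected MT-4 cells by 50% in the 5-day MTT assay. EC50 is the 50% protection from virus-induced cytopathicity, measured in parallel on infected wells.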

[2] = Selectivity index, ratio of CC50 for human mock-infected MT4 cells to EC50 for HIV1 3B harboring reverse transcriptase Y188L mutant infected in human MT4 cells; assay type: toxicity, cell-based; conditions: MT4 cells (mock-infected for CC50, HIV-1 infected for EC50); how it was run: as §1
[3] = tested on: Human immunodeficiency virus 1; assay: Antiviral activity against HIV1 3B harboring reverse transcriptase L100I mutant infected in human MT4 cells assessed as protection against virus induced cytotoxicity after 5 days by MTT assay; assay type: functional, cell-based; conditions: Human immunodeficiency virus 1, 3B, MT4, 120 h
How it was run: (§2)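 MTT cytopathicity assay in MT-4 cells (6 × 10^5 cells/mL). Compounds serially diluted 5-fold in triplicate wells, run in parallel on infected and mock-infected cells. Virus added at 100−300 CCID50 per well. Viability read spectrophotometrically at 540 and 690 nm after 5 days, using the median OD of three wells. EC50 is the concentration giving 50% protection from viral cytopathogenicity.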

[4] = tested on: Human immunodeficiency virus 1; assay: Antiviral activity against HIV1 3B harboring reverse transcriptase Y188L mutant infected in human MT4 cells assessed as protection against virus induced cytotoxicity after 5 days by MTT assay; assay type: functional, cell-based; conditions: Human immunodeficiency virus 1, 3B, MT4, 120 h; how it was run: as §2
[5] = tested on: Human immunodeficiency virus 1; assay: Antiviral activity against HIV1 3B harboring reverse transcriptase F227L/V106A double mutant infected in human MT4 cells assessed as protection against virus induced cytotoxicity after 5 days by MTT assay; assay type: functional, cell-based; conditions: Human immunodeficiency virus 1, 3B, MT4, 120 h; how it was run: as §2
[6] = target: Human immunodeficiency virus type 1 reverse transcriptase (Human immunodeficiency virus 1, UniProt Q72547, K103N/Y181C); assay: Inhibition of recombinant HIV1 reverse transcriptase K103N/Y181C double mutant using DIG-dUTP/biotin-dUTP/dTTP assessed as suppression of biotin-dUTP incorporation after 1 hr by ELISA
[7] = Cytotoxicity against human mock-infected MT4 cells assessed as reduction in cell viability after 5 days by MTT assay; assay type: toxicity, cell-based
How it was run: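 Mock-infected MT-4 cells (6 × 10^5 cells/mL at seeding) with serial 5-fold compound dilutions in triplicate wells. Viability read by MTT after 5 days, absorbance at 540 and 690 nm, median OD of three wells. CC50 is the concentration reducing OD540 of mock-infected cells by 50%.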

[8] = Selectivity index, ratio of CC50 for human mock-infected MT4 cells to EC50 for wild type HIV1 3B harboring reverse transcriptase infected in human MT4 cells; assay type: toxicity, cell-based; conditions: MT4 cells (mock-infected for CC50, HIV-1 infected for EC50); how it was run: as §1
[9] = Selectivity index, ratio of CC50 for human mock-infected MT4 cells to EC50 for HIV1 3B harboring reverse transcriptase K103N mutant infected in human MT4 cells; assay type: toxicity, cell-based; conditions: MT4 cells (mock-infected for CC50, HIV-1 infected for EC50); how it was run: as §1
[10] = Selectivity index, ratio of CC50 for human mock-infected MT4 cells to EC50 for HIV1 3B harboring reverse transcriptase Y181C mutant infected in human MT4 cells; assay type: toxicity, cell-based; conditions: MT4 cells (mock-infected for CC50, HIV-1 infected for EC50); how it was run: as §1
[11] = Selectivity index, ratio of CC50 for human mock-infected MT4 cells to EC50 for HIV1 3B harboring reverse transcriptase F227L/V106A double mutant infected in human MT4 cells; assay type: toxicity, cell-based; conditions: MT4 cells (mock-infected for CC50, HIV-1 infected for EC50); how it was run: as §1
[12] = tested on: Human immunodeficiency virus 1; assay: Antiviral activity against wild type HIV1 3B harboring reverse transcriptase infected in human MT4 cells assessed as protection against virus induced cytotoxicity after 5 days by MTT assay; assay type: functional, cell-based; conditions: Human immunodeficiency virus 1, 3B, MT4, 120 h
How it was run: (§3)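 MTT cytopathicity assay in MT-4 cells (6 × 10^5 cells/mL). Compounds serially diluted 5-fold in triplicate wells, run in parallel on infected and mock-infected cells. Virus added at 100−300 CCID50 per well. Viability read spectrophotometrically at 540 and 690 nm after 5 days, using the median OD of three wells.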

[13] = tested on: Human immunodeficiency virus 1; assay: Antiviral activity against HIV1 3B harboring reverse transcriptase E138K mutant infected in human MT4 cells assessed as protection against virus induced cytotoxicity after 5 days by MTT assay; assay type: functional, cell-based; conditions: Human immunodeficiency virus 1, 3B, MT4, 120 h; how it was run: as §2
[14] = Selectivity index, ratio of CC50 for human mock-infected MT4 cells to EC50 for HIV1 3B harboring reverse transcriptase L100I mutant infected in human MT4 cells; assay type: toxicity, cell-based; conditions: MT4 cells (mock-infected for CC50, HIV-1 infected for EC50); how it was run: as §1
[15] = Selectivity index, ratio of CC50 for human mock-infected MT4 cells to EC50 for HIV1 RES056 harboring reverse transcriptase K103N/Y181C double mutant infected in human MT4 cells; assay type: toxicity, cell-based; conditions: MT4 cells (mock-infected for CC50, HIV-1 infected for EC50); how it was run: as §1
[16] = Inhibition of recombinant wild type HIV1 reverse transcriptase using DIG-dUTP/biotin-dUTP/dTTP assessed as suppression of biotin-dUTP incorporation after 1 hr by ELISA; set-up: species or system Human immunodeficiency virus 1
How it was run: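 Recombinant WT HIV-1 RT in a Roche colorimetric kit: template plus DIG-dUTP, biotin-dUTP and dTTP, ±inhibitor, 1 h at 37 °C. Product captured on streptavidin plate 1 h at 37 °C, anti-DIG-POD 1 h at 37 °C, ABTS developed at 25 °C, read at OD405. IC50 is the concentration inhibiting biotin-dUTP incorporation by 50%.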

[17] = tested on: Human immunodeficiency virus 1; assay: Antiviral activity against HIV1 3B harboring reverse transcriptase K103N mutant infected in human MT4 cells assessed as protection against virus induced cytotoxicity after 5 days by MTT assay; assay type: functional, cell-based; conditions: Human immunodeficiency virus 1, 3B, MT4, 120 h; how it was run: as §2
[18] = tested on: Human immunodeficiency virus 1; assay: Fold resistance, ratio of IC50 for recombinant HIV1 reverse transcriptase K103N/Y181C double mutant to IC50 for wild type HIV1 reverse transcriptase
How it was run: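 Ratio of mutant to WT IC50. Recombinant WT and K103N/Y181C RT were assayed with a kit: template plus DIG-dUTP, biotin-dUTP and dTTP, with or without inhibitor, 1 h at 37 °C. Product was captured on streptavidin, detected with anti-DIG-POD and ABTS, and read at 405 nm. IC50 is the concentration inhibiting biotin-dUTP incorporation by 50%.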

[19] = Antiviral activity against HIV2 ROD harboring reverse transcriptase infected in human MT4 cells assessed as protection against virus induced cytotoxicity after 5 days by MTT assay; assay type: functional, cell-based, Human immunodeficiency virus type 2 (ISOLATE ROD); conditions: Human immunodeficiency virus 2, MT4, 120 h; how it was run: as §2
[20] = tested on: Human immunodeficiency virus 1; assay: Antiviral activity against HIV1 3B harboring reverse transcriptase Y181C mutant infected in human MT4 cells assessed as protection against virus induced cytotoxicity after 5 days by MTT assay; assay type: functional, cell-based; conditions: Human immunodeficiency virus 1, 3B, MT4, 120 h; how it was run: as §3

Structure (SMILES)	selectivity ratio [1]	selectivity ratio [2]	EC50 [3] [nM]	EC50 [4] [nM]	EC50 [5] [nM]	IC50 [6] [nM]	CC50 at 120 h [7] [nM]	selectivity ratio [8]	selectivity ratio [9]	selectivity ratio [10]	selectivity ratio [11]	EC50 [12] [nM]	EC50 [13] [nM]	selectivity ratio [14]	selectivity ratio [15]	IC50 [16] [nM]	EC50 [17] [nM]	Ratio IC50 [18]	EC50 [19] [nM]	EC50 [20] [nM]
Cc1cc(C)c(Oc2nc(NC3CCN(Cc4ccc(S(C)(=O)=O)cc4)CC3)nc3ccsc23)c(C)c1	187	106	23.9	32.2	23.9	2500	3420	595	548	118	81	5.7	18.2	143	12	650	6.2	3.84	> 3420	28.9
Cc1cc(C)c(Oc2nc(NC3CCN(Cc4ccc(F)cc4)CC3)nc3ccsc23)c(C)c1	72	17	1210	715	5310	6570	11900	465	130	66	2	25.7	166	10	2	1230	91.8	5.34	> 11900	182
Cc1cc(C)c(Oc2nc(NC3CCN(Cc4ccc(F)cc4F)CC3)nc3ccsc23)c(C)c1	80	18	1240	787	6610	46400	14000	380	86	21	2	36.8	174	11	< 1	1600	163	30	> 14000	660
Cc1cc(C)c(Oc2nc(NC3CCN(Cc4cccc(C#N)c4)CC3)nc3ccsc23)c(C)c1	339	120	476	143	392	5570	17200	819	445	89	44	21.1	50.9	36	≤ 3	1060	38.7	5.25	> 17200	193
Cc1cc(C#N)cc(C)c1Oc1nc(NC2CCN(Cc3ccc(S(C)(=O)=O)cc3)CC2)nc2ccsc12	566	543	73	41	44	2830	22300	1000	1800	622	507	22.1	39	306	50	1510	12	1.87	> 22300	36
Cc1cc(C)c(Oc2nc(NC3CCN(Cc4ccncc4)CC3)nc3ccsc23)c(C)c1	270	152	56.1	37.1	133	1260	5650	747	777	230	42	7.6	20.9	101	27	210	7.3	6	> 5650	24.6
Cc1cc(C)c(Oc2nc(NC3CCN(Cc4cccc(F)c4)CC3)nc3ccsc23)c(C)c1	143	41	1530	599	3120	40400	24600	628	165	98	8	39.1	172	16	3	790	149	51.2	> 24600	252
